We go through 22 compounds from ChEMBL document CHEMBL1131261, “Synthesis and antitumor activity of ring A- and F-modified hexacyclic camptothecin analogues” (J Med Chem, 1998).

By IC50 is commonly meant the concentration needed to halve the response being measured. Low values mean greater potency, high ones weaker potency.

One assay relates to QG-56. Briefly: In vitro antitumor activity against QG-56 (human lung cancer) cells. The assay is classed as functional, cell-based. Summed up:
(§1)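 MTT assay of cell growth after 3 days of incubation. IC50 is the dose that inhibits growth of 50% of the cultivated cells, given in ng/mL.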

A further assay deals with HOC-21 cell line. Briefly: In vitro antitumor activity against HOC-21 (human ovarian cancer) cells. The assay is classed as functional, cell-based. The method in brief:
as §1

Another assay relates to P388. Briefly: In vitro antitumor activity against P388 (murine leukemia) cells. To be noted: Mus musculus. The assay is classed as functional, cell-based.
The target of assay [1] is T1, DNA topoisomerase 1 (Homo sapiens) (UniProt P11387).
T1 sequence (whole entry): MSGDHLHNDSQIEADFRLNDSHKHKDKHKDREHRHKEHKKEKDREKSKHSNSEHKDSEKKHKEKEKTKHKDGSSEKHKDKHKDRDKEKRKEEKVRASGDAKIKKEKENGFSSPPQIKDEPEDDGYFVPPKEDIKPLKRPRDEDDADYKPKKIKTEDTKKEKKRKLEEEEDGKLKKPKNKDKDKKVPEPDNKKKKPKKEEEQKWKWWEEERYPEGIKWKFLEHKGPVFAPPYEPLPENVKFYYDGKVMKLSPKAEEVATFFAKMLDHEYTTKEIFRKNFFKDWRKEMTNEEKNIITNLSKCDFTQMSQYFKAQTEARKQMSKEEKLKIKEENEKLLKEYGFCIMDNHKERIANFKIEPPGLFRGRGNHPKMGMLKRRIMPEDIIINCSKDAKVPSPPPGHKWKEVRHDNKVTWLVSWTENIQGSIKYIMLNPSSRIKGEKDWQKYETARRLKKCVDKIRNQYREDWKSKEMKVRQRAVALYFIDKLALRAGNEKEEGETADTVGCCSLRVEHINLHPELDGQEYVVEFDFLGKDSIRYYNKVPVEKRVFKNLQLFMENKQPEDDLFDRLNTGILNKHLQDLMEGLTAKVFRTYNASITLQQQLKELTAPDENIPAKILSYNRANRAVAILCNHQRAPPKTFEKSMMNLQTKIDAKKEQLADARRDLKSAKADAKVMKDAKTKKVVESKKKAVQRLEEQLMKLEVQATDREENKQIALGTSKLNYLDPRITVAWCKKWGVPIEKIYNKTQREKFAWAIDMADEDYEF
Briefly: Inhibition of topoisomerase-1 compared to SN-38. The method in brief: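 DNA relaxation assay with topoisomerase I. IC50 is the concentration that inhibits 50% of the conversion of supercoiled DNA to its relaxed form. Values are given as the ratio of the test IC50 to the IC50 of SN-38.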

In brackets after ≈: the same amount, converted by molar mass. A value given as a limit tells only on which side of the number the result lay.

Regarding `CC[C@@]1(O)C(=O)OCc2c1cc1n(c2=O)Cc2c-1nc1cc(F)c(C)c3c1c2CCC3`, the IC50 with QG-56 was 0.17 ng/mL (≈ 0.000404 µM); in the assay on HOC-21 cell line, 2.06 ng/mL (≈ 0.0049 µM); with P388 it was 0.22 ng/mL (≈ 0.000523 µM). In assay [1], the Ratio was 0.51.
In the same order, the values of `CC[C@@]1(O)C(=O)OCc2c1cc1n(c2=O)Cc2c-1nc1cc(C)cc3c1c2CCC3` are 10.3 ng/mL (≈ 0.0256 µM), 101 ng/mL (≈ 0.251 µM), 5.05 ng/mL (≈ 0.0125 µM) and 3.6.
`CC[C@@]1(O)C(=O)OCc2c1cc1n(c2=O)Cc2c-1nc1ccc(N)c3c1c2CCC3`: the IC50 stood at 1.38 ng/mL (≈ 0.00342 µM) with QG-56 and 35.9 ng/mL (≈ 0.089 µM) in the assay with HOC-21 cell line. Besides, the Ratio in assay [1] was determined as 1.4.
As for `CC[C@@]1(O)C(=O)OCc2c1cc1n(c2=O)Cc2c-1nc1cc(N)c(O)c3c1c2CCC3`, the results for the 50% inhibitory concentration (IC50) in the assay on QG-56, in the assay on HOC-21 cell line and with P388 were 11.6 ng/mL (≈ 0.0277 µM), over 500 ng/mL and over 62.5 ng/mL, respectively. For the same compound, the Ratio in assay [1] is 2.6.
Taken in the same sequence, the figures for `CC[C@@]1(O)C(=O)OCc2c1cc1n(c2=O)Cc2c-1nc1ccc(O)c3c1c2CCS3` were 3.68 ng/mL (≈ 0.00871 µM), 153 ng/mL (≈ 0.361 µM), 8.63 ng/mL (≈ 0.0204 µM) and 1.6.
In the same order, the values of `CC[C@@]1(O)C(=O)OCc2c1cc1n(c2=O)Cc2c-1nc1ccc(N)c3c1c2CCS3` are 0.4 ng/mL (≈ 0.000949 µM), 8.37 ng/mL (≈ 0.0199 µM), 1.08 ng/mL (≈ 0.00256 µM) and 0.9.
In the case of `CC[C@@]1(O)C(=O)OCc2c1cc1n(c2=O)Cc2c-1nc1cc(F)cc3c1c2CCC3`, the half-maximal inhibitory concentration (IC50) stood at 0.16 ng/mL (≈ 0.000394 µM) in the assay with QG-56, 3.39 ng/mL (≈ 0.00834 µM) in the assay on HOC-21 cell line and 0.26 ng/mL (≈ 0.00064 µM) in the assay on P388. In addition, in assay [1], the Ratio came out at 0.24.
Taken in the same sequence, the figures for `CC[C@@]1(O)C(=O)OCc2c1cc1n(c2=O)Cc2c-1nc1cc(Cl)cc3c1c2CCC3` were 0.53 ng/mL (≈ 0.00125 µM), 14 ng/mL (≈ 0.0331 µM), 0.73 ng/mL (≈ 0.00173 µM) and 0.23.
On to `CC[C@@]1(O)C(=O)OCc2c1cc1n(c2=O)Cc2c-1nc1ccc(OC)c3c1c2CCN3C(C)=O`, for which the IC50 is 29.8 ng/mL (≈ 0.0646 µM) with QG-56, over 500 ng/mL in the assay with HOC-21 cell line and over 62.5 ng/mL in the assay on P388.
Take `CC[C@@]1(O)C(=O)OCc2c1cc1n(c2=O)Cc2c-1nc1cccc3c1c2CCC3`: the figures for the IC50 with QG-56, in the assay on HOC-21 cell line and with P388 were 1.63 ng/mL (≈ 0.0042 µM), 92.9 ng/mL (≈ 0.239 µM) and 5.23 ng/mL (≈ 0.0135 µM), respectively. The Ratio in assay [1] came to 4.
In the case of `CC[C@@]1(O)C(=O)OCc2c1cc1n(c2=O)Cc2c-1nc1ccc(OC)c3c1c2CCS3`, the values for the IC50 with QG-56, in the assay with HOC-21 cell line and in the assay on P388 were 3.27 ng/mL (≈ 0.00749 µM), 80.2 ng/mL (≈ 0.184 µM) and 6.49 ng/mL (≈ 0.0149 µM), respectively.
Turning to `CC[C@@]1(O)C(=O)OCc2c1cc1n(c2=O)Cc2c-1nc1ccc(C#N)c3c1c2CCC3`, the 50% inhibitory concentration (IC50) amounted to 4.21 ng/mL (≈ 0.0102 µM) with QG-56, 73.5 ng/mL (≈ 0.178 µM) in the assay with HOC-21 cell line and 8.14 ng/mL (≈ 0.0197 µM) in the assay on P388. Moreover, the Ratio in assay [1] was determined as 3.9.
In the same order, the values of `CCc1c2c(nc3ccc(O)cc13)-c1cc3c(c(=O)n1C2)COC(=O)[C@]3(O)CC` [7-ETHYL-10-HYDROXYCAMPTOTHECIN] are 0.9 ng/mL (≈ 0.00229 µM), 41.2 ng/mL (≈ 0.105 µM), 1.44 ng/mL (≈ 0.00367 µM) and 1.
Taken in the same sequence, the figures for `CC[C@@]1(O)C(=O)OCc2c1cc1n(c2=O)Cc2c-1nc1ccc(N)c3c1c2CCO3` were 0.71 ng/mL (≈ 0.00175 µM), 57.7 ng/mL (≈ 0.142 µM), 2.6 ng/mL (≈ 0.00641 µM) and 1.2.
For `CC[C@@]1(O)C(=O)OCc2c1cc1n(c2=O)Cc2c-1nc1ccc(OC)c3c1c2CCN3`, the IC50 in the assay on QG-56 turned out to be 10.6 ng/mL (≈ 0.0253 µM); in the assay with HOC-21 cell line, 106 ng/mL (≈ 0.254 µM); in the assay with P388, 10.7 ng/mL (≈ 0.0255 µM).
As to `CC[C@@]1(O)C(=O)OCc2c1cc1n(c2=O)Cc2c-1nc1cccc3c1c2CCS3`, the IC50 in the assay on QG-56 was 1.71 ng/mL (≈ 0.00421 µM); with HOC-21 cell line, 33 ng/mL (≈ 0.0812 µM); with P388 it was 3.04 ng/mL (≈ 0.00748 µM).
`CC[C@@]1(O)C(=O)OCc2c1cc1n(c2=O)Cc2c-1nc1cc(F)c(F)c3c1c2CCC3`: the IC50 in the assay on QG-56 is 0.38 ng/mL (≈ 0.000895 µM); in the assay on HOC-21 cell line, 10.9 ng/mL (≈ 0.0257 µM); in the assay with P388, 0.48 ng/mL (≈ 0.00113 µM). Further, the Ratio in assay [1] worked out at 0.7.
In the same order, the values of `CC[C@@]1(O)C(=O)OCc2c1cc1n(c2=O)Cc2c-1nc1cc(O)cc3c1c2CCC3` are 4.7 ng/mL (≈ 0.0116 µM), 20.6 ng/mL (≈ 0.0509 µM), 0.99 ng/mL (≈ 0.00245 µM) and 0.17.
In the same order, the values of `CC[C@@]1(O)C(=O)OCc2c1cc1n(c2=O)Cc2c-1nc1cc(F)c(F)c3c1c2CCC3O` (some centres not stated) are 2.62 ng/mL (≈ 0.00595 µM), 68.9 ng/mL (≈ 0.156 µM), 3.17 ng/mL (≈ 0.0072 µM) and 1.2.
Consider `CC[C@@]1(O)C(=O)OCc2c1cc1n(c2=O)Cc2c-1nc1cc(OC)cc3c1c2CCC3`, for which the results for the IC50 with QG-56, with HOC-21 cell line and with P388 were 1.32 ng/mL (≈ 0.00315 µM), 17.4 ng/mL (≈ 0.0416 µM) and 1.01 ng/mL (≈ 0.00241 µM), respectively. In addition, the Ratio in assay [1] was determined as 0.7.
For the compound `CC[C@@]1(O)C(=O)OCc2c1cc1n(c2=O)Cc2cc3ccccc3nc2-1`, the Ratio in assay [1] was 0.39.
In the case of `CC[C@@]1(O)C(=O)OCc2c1cc1n(c2=O)Cc2c-1nc1ccc(O)c3c1c2CCC3`, the Ratio in assay [1] was determined as 0.47.
